Sampled rows, rich in hits. Any-hit rate of the full collection: about 0.11%.
Furin inhibitor: inhibitors of human furin | P09958 | purified furin, fluorogenic substrate cleavage | inhibition, % at 20 µM or 30 µM | hit rate 0.061% among 220,000 | AID 463115; in the data active = inhibition above about 25%
Pf gametocyte: P. falciparum stage V gametocyte viability inhibition | hit rate 0.065% among 150,000 | inhibition, % at 10.9 µM | P. falciparum stage V gametocytes, ATP luminescence, 24 h;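 active = inhibition above the mean plus 3 SD of compounds within the control limits, set per campaign, cut at about 38% in these data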;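 note: 0% = DMSO wells and 100% = medium only without gametocytes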
Calb biofilm kill: mixtures killing C. albicans biofilm; C. albicans biofilm persisters + clotrimazole, fluorescence viability; primary screen in compound mixtures of four per well; inhibition, % at 7.6 µM; hit rate 0.02% among 120,000; AID 1242;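 active = inhibition above 30.3% in the primary screen of four-compound pools, then above 30% when the compound was retested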;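 note: compounds exposed to preformed 24 h biofilms for 48 h; 0% = untreated biofilm control and 100% = clotrimazole plus chlorhexidine kill blank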
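Test system: C. albicans biofilms. Buffer or medium: RPMI/MOPS medium, pH 7.0. Timing: 48 h compound exposure at 37 °C. Technique: Alamar Blue fluorescence. Evaluation: percent inhibition of biofilm viability.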
Numbers without * were called inactive; . = not tested or not shown.

SMILES	Furin inhibitor	Pf gametocyte	Calb biofilm kill
CN1CCC(O)(c2cccs2)C(C(=O)c2cccs2)C1 (stereo not given)	.	7.7	.
CN1/C(=C\C=Nc2ccccc2)C(C)(C)c2ccccc21	-7.1	.	.
CCC1CN(C)CCC1(OC(C)=O)c1ccccc1 (stereo not given)	-18.3	.	13.1
CN1/C(=C\C=C2C(=O)NC(=O)NC2=O)C(C)(C)c2ccccc21	27.9*	-30.3	13.2
CCc1nc2ccccc2c(=O)n1-c1ccccc1[N+](=O)[O-]	-17.5	-0.4	15.8
C=CCn1c(O)c(/C=N/NC(=O)c2ccncc2)c(=O)[nH]c1=O	36.4*	10.7	22.0
Cc1nnc(SCc2nc3ccccc3c(=O)n2-c2ccccc2Cl)n1N	26.4*	.	.
O=C(N/N=C/c1c(O)n(Cc2ccccc2)c(=O)[nH]c1=O)c1ccncc1	2.6	-12.3	19.3
COc1cc(C(=S)N2CCOCC2)cc(OC)c1OC(=O)Cc1ccccc1	-8.9	.	5.5
O=C(O)c1sc2cc(Cl)ccc2c1Cl	-18.2	.	31.4
CCCCN1CCC(O)(c2ccccc2)C(C(=O)c2ccccc2)C1 (stereo not given)	34.1*	.	6.7
CN1CCCC(C(=O)c2ccc(Cl)cc2)C1 (stereo not given)	-26.8	.	15.3

Screening results from PubChem.
